Test results published in ChEMBL document CHEMBL2034832, “12-N-Methylated 5,6-dihydrobenzo[c]acridine derivatives: a new class of highly selective ligands for c-myc G-quadruplex DNA” (Eur J Med Chem, 2012).
Calls of active or inactive are those of the source. The calls are words filed in the database; no cut-off is given here.

Legend:
[1] = test system: Nucleic Acid; test: Binding affinity to c-myc quadruplex DNA FPu18T assessed as change in melting temperature at 2 uM by FRET-melting assay in the presence of excess of ds26 duplex DNA; format: nucleic-acid assay
Procedure, shortened: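 Competition FRET melting: 0.2 μM FPu18T with 2 μM ligand in 10 mM Tris-HCl pH 7.2, 0.2 mM KCl, plus varying amounts of unlabelled self-complementary ds26 duplex as competitor. Fluorescence at 470/530 nm recorded per 1 °C step over 37–99 °C.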

[2] = test system: Nucleic Acid; test: Binding affinity to c-myc quadruplex DNA FPu18T assessed as change in melting temperature at 2 uM by FRET-melting assay; format: nucleic-acid assay
Procedure, shortened: (§1)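 FRET melting of 0.2 μM dual-labelled oligo (FPu18T, FAM/TAMRA c-myc G-quadruplex; or F10T, HEG-linked hairpin duplex) in 10 mM Tris-HCl pH 7.2, 0.2 mM KCl, with or without 2 μM ligand. Excitation 470 nm, emission 530 nm, read every 1 °C from 37–99 °C after 30 s hold. ΔTm = Tm(DNA+ligand) − Tm(DNA); mean ± SD of at least three runs.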

[3] = test system: Nucleic Acid; test: Binding affinity to duplex DNA F10T assessed as change in melting temperature at 2 uM by FRET-melting assay; format: nucleic-acid assay; procedure, shortened: as §1
[4] = test system: Nucleic Acid; test: Binding affinity to c-myc quadruplex DNA Pu27 assessed as conformational change up to 10 uM by circular dichroism in the presence of 100 mM K+; format: nucleic-acid assay
Procedure, shortened: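 CD titration of 1 μM Pu27, annealed (95 °C 5 min, slow cool, 4 °C overnight) in 10 mM Tris-HCl pH 7.2, 100 mM KCl. Ligand added stepwise (0.5–10 eq.) at 25 °C, ≥10 min equilibration per addition. Spectra 230–430 nm, 1 cm cell, average of two scans, buffer baseline subtracted.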

[5] = test system: Nucleic Acid; test: Binding affinity to c-myc quadruplex DNA Pu27 assessed as conformational change up to 10 uM by circular dichroism in the absence of 100 mM K+; format: nucleic-acid assay
Procedure, shortened: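 K+-free CD: 1 μM Pu27 in 10 mM Tris-HCl pH 7.2 with ligand at 0, 3, 5 or 10 μM, co-annealed (95 °C 5 min, slow cool, 4 °C overnight). Spectra recorded at 25 °C over 230–430 nm, 1 cm cell, two scans averaged, buffer baseline subtracted.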

[6] = target: Nucleic Acid; test: Binding affinity to c-myc quadruplex DNA Pu27 assessed as inhibition of c-myc amplification by PCR-stop assay; format: nucleic-acid assay
Procedure, shortened: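 Pu27 template with partly complementary primer, 10 μM each, […], 2.5 U Taq and ligand at 1, 5, 10 or 25 μM (one series 50 μM). Cycling: 94 °C 2 min, then 30 × (94 °C, 58 °C, 72 °C, 30 s each). Products run on 16% native PAGE, GelRed stain; IC50 for 50% loss of amplification.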

[7] = test system: Nucleic Acid; test: Binding affinity to immobilised duplex DNA up to 10 uM by SPR assay; format: nucleic-acid assay
Procedure, shortened: (§2)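 SPR: biotinylated DNA captured (~1000 RU) on GLH chip, blank reference cell. Running buffer 50 mM Tris-HCl pH 7.2, 100 mM KCl. Ligand at 0.3125–10 μM injected at 100 μL/min, 400 s association and 400 s dissociation, 25 °C; NaOH regeneration. KD by equilibrium analysis; mean ± SD of at least two runs.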

[8] = target: Nucleic Acid; test: Binding affinity to immobilised c-myc quadruplex DNA G4 by SPR assay; format: nucleic-acid assay; procedure, shortened: as §2
[9] = test system: CA46; test: Growth inhibition of c-myc NHE III1-deficient human CA46 cell line at 2.5 to 10 uM after 4 days by cell counting; format: functional, cell-based
Procedure, shortened: (§3)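 Cells seeded at 1.0×10^5 per well and exposed to ligand (2.5, 5 or 10 μM) or 0.1% DMSO for 4 days. Cell counts and viability taken daily; three repeats per point.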

[10] = test system: Ramos; test: Growth inhibition of human Ramos cell line expressing c-myc NHE III1 after 4 days by cell counting; format: functional, cell-based; procedure, shortened: as §3
[11] = test system: Ramos; test: Down-regulation of c-myc gene expression in human Ramos cells after 4 days by RT-PCR analysis; format: functional, cell-based
Procedure, shortened: (§4)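 Cells given ligand at 0.5, 1, 2.5 or 5 μM for 4 days. Total RNA (TRIpure) 2 μg reverse-transcribed with oligo dT18/M-MLV (42 °C 1 h). c-myc and β-actin amplified by PCR, run on 1% agarose; c-myc normalized to β-actin.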

[12] = test system: CA46; test: Down-regulation of c-myc gene expression in human CA46 cells at 0.5 to 5 uM after 4 days by RT-PCR analysis; format: functional, cell-based; procedure, shortened: as §4

SMILES: COc1ccc2c(cc3c([n+]2C)-c2cc4c(cc2CC3)OCO4)c1OCCCN1CCCC1
- Activity [1]: Active
- ΔTm [2]: 22.2 °C
- ΔTm [3]: 1.1 °C
- Activity [4]: Active
- Activity [5]: Active
- IC50 [6]: 5300 nM
- Activity [7]: inactive
- Kd [8]: 400 nM

SMILES: COc1cc2c(cc1OC)-c1c(cc3c(OCCCN4CCCCC4)c(OC)ccc3[n+]1C)CC2
- Activity [1]: Active
- growth inhibition (GI) [9]: inactive
- ΔTm [2]: 23.2 °C
- growth inhibition (GI) [10]: Dose-dependent effect
- Activity [11]: Dose-dependent effect
- ΔTm [3]: 0.8 °C
- Activity [4]: Active
- Activity [12]: inactive
- Activity [5]: Active
- IC50 [6]: 5000 nM
- Activity [7]: inactive
- Kd [8]: 600 nM

SMILES: CCN(CC)CCOc1c(OC)ccc2nc3c(cc12)CCc1cc2c(cc1-3)OCO2
- Activity [1]: Active
- ΔTm [2]: 6.3 °C
- ΔTm [3]: 1.6 °C
- Activity [4]: Active
- Activity [5]: Active
- IC50 [6]: > 50000 nM
- Activity [7]: inactive
- Kd [8]: 2600 nM

SMILES: COc1cc2c(cc1OC)-c1c(cc3c(OCCCN4CCCC4)c(OC)ccc3[n+]1C)CC2
- Activity [1]: Active
- ΔTm [2]: 25.4 °C
- ΔTm [3]: 1.4 °C
- Activity [4]: Active
- Activity [5]: Active
- IC50 [6]: 4700 nM
- Activity [7]: inactive
- Kd [8]: 600 nM

SMILES: CCN(CC)CCCOc1c(OC)ccc2c1cc1c([n+]2C)-c2cc3c(cc2CC1)OCO3
- Activity [1]: Active
- ΔTm [2]: 21.8 °C
- ΔTm [3]: 1.2 °C
- Activity [4]: Active
- Activity [5]: Active
- IC50 [6]: 7500 nM
- Activity [7]: inactive
- Kd [8]: 600 nM

SMILES: CCN(CC)CCCOc1c(OC)ccc2nc3c(cc12)CCc1cc2c(cc1-3)OCO2
- Activity [1]: Active
- ΔTm [2]: 6.2 °C
- ΔTm [3]: 1 °C
- Activity [4]: Active
- Activity [5]: Active
- IC50 [6]: > 50000 nM
- Activity [7]: inactive
- Kd [8]: 3000 nM

SMILES: COc1ccc2c(cc3c([n+]2C)-c2cc4c(cc2CC3)OCO4)c1OCCCN1CCCCC1
- Activity [1]: Active
- ΔTm [2]: 21.4 °C
- ΔTm [3]: 0.5 °C
- Activity [4]: Active
- Activity [5]: Active
- IC50 [6]: 5400 nM
- Activity [7]: inactive
- Kd [8]: 600 nM

SMILES: COc1ccc2c(cc3c([n+]2C)-c2cc4c(cc2CC3)OCO4)c1OCCCN1CCN(C)CC1
- Activity [1]: Active
- ΔTm [2]: 19 °C
- ΔTm [3]: 0.5 °C
- Activity [4]: Active
- Activity [5]: Active
- IC50 [6]: 9500 nM
- Activity [7]: inactive
- Kd [8]: 800 nM

SMILES: COc1cc2c(cc1OC)-c1nc3ccc(OC)c(OCCCN4CCCCC4)c3cc1CC2
- Activity [1]: Active
- ΔTm [2]: 11 °C
- ΔTm [3]: 1 °C
- Activity [4]: Active
- Activity [5]: Active
- IC50 [6]: > 50000 nM
- Activity [7]: inactive
- Kd [8]: 2800 nM

SMILES: COc1ccc2nc3c(cc2c1OCCN1CCCC1)CCc1cc2c(cc1-3)OCO2
- Activity [1]: Active
- ΔTm [2]: 5.3 °C
- ΔTm [3]: 1 °C
- Activity [4]: Active
- Activity [5]: Active
- IC50 [6]: > 50000 nM
- Activity [7]: inactive
- Kd [8]: 1400 nM

SMILES: COc1ccc2c(cc3c([n+]2C)-c2cc4c(cc2CC3)OCO4)c1OCCCNC1CCCCC1
- Activity [1]: Active
- ΔTm [2]: 11.6 °C
- ΔTm [3]: 0.9 °C
- Activity [4]: Active
- Activity [5]: Active
- IC50 [6]: 14000 nM
- Activity [7]: inactive
- Kd [8]: 1200 nM

SMILES: CCN(CC)CCCOc1c(OC)ccc2nc3c(cc12)CCc1cc(OC)c(OC)cc1-3
- Activity [1]: Active
- ΔTm [2]: 11.2 °C
- ΔTm [3]: 0.4 °C
- Activity [4]: Active
- Activity [5]: Active
- IC50 [6]: > 50000 nM
- Activity [7]: inactive
- Kd [8]: 4400 nM
